Test results published in ChEMBL document CHEMBL3808334, “Synthesis and in vitro evaluation of novel triazine analogues as anticancer agents and their interaction studies with bovine serum albumin” (Eur J Med Chem, 2016).

Tests used:
Format in all cases: functional
[1] = system: NCI-H23; test: Growth inhibition of human NCI-H23 cells assessed as cell growth at 10 uM incubated for 48 hrs by sulforhodamine B assay; settings: NCI-H23, 48 h, read-out: Activity
[2] = system: SN12C; test: Growth inhibition of human SN12C cells assessed as cell growth at 10^-8 M incubated for 48 hrs by sulforhodamine B assay; settings: read-out: Activity
[3] = system: K562; test: Growth inhibition of human K562 cells assessed as cell growth at 10^-6 M incubated for 48 hrs by sulforhodamine B assay; settings: K562, 48 h, read-out: Activity
[4] = system: NCI-H460; test: Growth inhibition of human NCI-H460 cells assessed as cell growth at 10^-6 M incubated for 48 hrs by sulforhodamine B assay; settings: NCI-H460, 48 h, read-out: Activity
[5] = Growth inhibition of human TK10 cells assessed as cell growth at 10^-5 M incubated for 48 hrs by sulforhodamine B assay; settings: TK-10, 48 h, read-out: Activity
[6] = system: Malme-3M; test: Growth inhibition of human MALME-3M cells assessed as cell growth at 10^-4 M incubated for 48 hrs by sulforhodamine B assay; settings: read-out: Activity
[7] = Growth inhibition of human OVCAR5 cells assessed as cell growth at 10 uM incubated for 48 hrs by sulforhodamine B assay; settings: OVCAR-5, 48 h, read-out: Activity
[8] = Growth inhibition of human SNB75 cells assessed as cell growth at 10^-6 M incubated for 48 hrs by sulforhodamine B assay; settings: SNB-75, 48 h, read-out: Activity
[9] = Growth inhibition of human HOP62 cells assessed as cell growth at 10 uM incubated for 48 hrs by sulforhodamine B assay; settings: HOP-62, 48 h, read-out: Activity
[10] = system: MDA-MB-468; test: Growth inhibition of human MDA-MB-468 cells assessed as cell growth at 10^-6 M incubated for 48 hrs by sulforhodamine B assay; settings: MDA-MB-468, 48 h, read-out: Activity
[11] = system: A549; test: Growth inhibition of human A549/ATCC cells assessed as cell growth at 10^-8 M incubated for 48 hrs by sulforhodamine B assay; settings: A549, 48 h, read-out: Activity
In short: (§1)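 Five-dose assay: five concentrations from 10-fold or ½-log serial dilutions. Cells are plated at 5,000–40,000 per well according to doubling time, grown 24 h, then exposed 48 h at 37 °C, 5% CO₂. Fixed with cold 50% TCA (final addition) for 60 min at 4 °C and stained with 0.4% SRB in 1% acetic acid. Bound dye is solubilized in 10 mM Tris base and read at 515 nm. GI₅₀ is where [(Ti−Tz)/(C−Tz)]×100 = 50, with a time-zero plate as Tz.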

[12] = system: NCI-H460; test: Growth inhibition of human NCI-H460 cells assessed as cell growth at 10^-7 M incubated for 48 hrs by sulforhodamine B assay; settings: NCI-H460, 48 h, read-out: Activity
[13] = system: NCI-H23; test: Growth inhibition of human NCI-H23 cells assessed as cell growth at 10^-8 M incubated for 48 hrs by sulforhodamine B assay; settings: NCI-H23, 48 h, read-out: Activity
[14] = system: 786-0; test: Growth inhibition of human 786-0 cells assessed as cell growth at 10^-4 M incubated for 48 hrs by sulforhodamine B assay; settings: 786-0, 48 h, read-out: Activity; in short: as §1
[15] = system: MDA-MB-435; test: Growth inhibition of human MDA-MB-435 cells assessed as cell growth at 10^-8 M incubated for 48 hrs by sulforhodamine B assay; settings: MDA-MB-435, 48 h, read-out: Activity
[16] = system: EKVX; test: Growth inhibition of human EKVX cells assessed as cell growth at 10^-6 M incubated for 48 hrs by sulforhodamine B assay; settings: read-out: Activity
In short: (§2)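 Cells seeded at 5,000–40,000/well according to doubling time and preincubated 24 h at 37 °C, 5% CO2. Time-zero plates were TCA-fixed. DMSO concentrate was diluted in medium with 50 µg/ml gentamicin to give five concentrations (10-fold or ½ log steps), then exposed 48 h. Cells were TCA-fixed, stained with 0.4% SRB and read at 515 nm. Percent growth was taken against time-zero and control; GI50, TGI and LC50 derived.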

[17] = system: CCRF-CEM; test: Growth inhibition of human CCRF-CEM cells assessed as cell growth at 10^-7 M incubated for 48 hrs by sulforhodamine B assay; settings: read-out: Activity
In short: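 Leukemia line in the five-dose format: five concentrations from 10-fold or ½-log serial dilutions. Plated at 5,000–40,000 cells per well, preincubated 24 h, then compound added for 48 h at 37 °C, 5% CO₂. Sulforhodamine B absorbance read at 515 nm. Growth is computed against time-zero (Tz) and control (C) readings; GI₅₀ is where [(Ti−Tz)/(C−Tz)]×100 = 50.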

[18] = system: NCI/ADR-RES; test: Growth inhibition of human NCI/ADR-RES cells incubated for 48 hrs by sulforhodamine B assay
In short: (§3)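 Cells were plated at 5,000–40,000 per well according to doubling time and preincubated 24 h at 37 °C in 5% CO2; time-zero plates were then TCA-fixed. Five concentrations (10-fold or ½-log dilutions, DMSO stock) were incubated 48 h. Cells were TCA-fixed, stained with 0.4% SRB and read at 515 nm. GI50 was taken where [(Ti−Tz)/(C−Tz)]×100 = 50.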

[19] = system: NCI/ADR-RES; test: Growth inhibition of human NCI/ADR-RES cells assessed as cell growth at 10^-5 M incubated for 48 hrs by sulforhodamine B assay; settings: read-out: Activity
[20] = system: KM12; test: Growth inhibition of human KM12 cells incubated for 48 hrs by sulforhodamine B assay; settings: KM12, 48 h; in short: as §3
[21] = Growth inhibition of human HCT15 cells assessed as cell growth at 10^-5 M incubated for 48 hrs by sulforhodamine B assay; settings: HCT-15, 48 h, read-out: Activity; in short: as §2
[22] = Growth inhibition of human OVCAR3 cells incubated for 48 hrs by sulforhodamine B assay; settings: OVCAR-3, 48 h; in short: as §3
[23] = Growth inhibition of human colon cancer cells incubated for 48 hrs by sulforhodamine B assay; settings: Cancer cell lines; for CC50: read-out: LC50 (the source's name)
[24] = system: T47D; test: Growth inhibition of human T47D cells incubated for 48 hrs by sulforhodamine B assay; in short: as §3
[25] = system: NCI-H322M; test: Growth inhibition of human NCI-H322M cells assessed as cell growth at 10^-7 M incubated for 48 hrs by sulforhodamine B assay; settings: read-out: Activity
[26] = system: Malme-3M; test: Growth inhibition of human MALME-3M cells assessed as cell growth at 10 uM incubated for 48 hrs by sulforhodamine B assay; settings: read-out: Activity
[27] = read-out: LC50 (the source's name)
[28] = read-out: pLC50 (the source's name) (converted)

`c1ccc(-c2nc(Nc3ccc(-c4nc5ccccc5[nH]4)cc3)nc(N3CCOCC3)n2)cc1` gave a growth at 10 µM [1] of -59%, a growth at 0.01 µM [2] of 96% and a growth at 1 µM [3] of -2%. The growth at 1 µM [4] was 45%, the growth at 10 µM [5] was -87% and the growth at 100 µM [6] was -54%. For the same molecule, the growth at 10 µM [7] was 0.63%, the growth at 1 µM [8] was 88% and the growth at 10 µM [9] was -64.5%. It also gave a growth at 1 µM [10] of 102%, a growth at 0.01 µM [11] of 103% and a growth at 0.1 µM [12] of 103%. The growth at 0.01 µM [13] was 95%, the growth at 100 µM [14] was -71% and the growth at 0.01 µM [15] was 98%. It also gave a growth at 1 µM [16] of 81%, a growth at 0.1 µM [17] of 99% and a GI50 ([18]; read-out: GI50) of 1930 nM. It also gave a CC50 [18, 27] greater than 100000 nM, a TGI ([18]; read-out: TGI) of 5530 nM and a GI50 ([18]; read-out: pGI50 (converted)) of 1950 nM. It also gave a CC50 [18, 28] greater than 100000 nM, a TGI ([18]; read-out: pTGI (converted)) of 5500 nM and a growth at 10 µM [19] of -28%. The GI50 ([20]; read-out: GI50) was 1620 nM, the CC50 [20, 27] was 6300 nM and the TGI ([20]; read-out: TGI) was 3190 nM. The GI50 ([20]; read-out: pGI50 (converted)) was 1620 nM, the CC50 [20, 28] was 6310 nM and the TGI ([20]; read-out: pTGI (converted)) was 3160 nM. It also gave a growth at 10 µM [21] of -58%, a GI50 ([22]; read-out: GI50) of 1520 nM and a CC50 [22, 27] of 5830 nM. It also gave a TGI ([22]; read-out: TGI) of 2980 nM, a GI50 ([22]; read-out: pGI50 (converted)) of 1510 nM and a CC50 [22, 28] of 5890 nM. The TGI ([22]; read-out: pTGI (converted)) was 2950 nM, the GI50 [23] was 990 nM and the TGI [23] was 2550 nM. For the same molecule, the CC50 [23] was 6530 nM, the GI50 ([24]; read-out: GI50) was 1620 nM and the CC50 [24, 27] was 9020 nM. The TGI ([24]; read-out: TGI) was 3820 nM, the GI50 ([24]; read-out: pGI50 (converted)) was 1620 nM and the CC50 [24, 28] was 9120 nM. It also gave a TGI ([24]; read-out: pTGI (converted)) of 3800 nM, a growth at 0.1 µM [25] of 101% and a growth at 10 µM [26] of -77.3%.
`Clc1ccc(-c2nc(Nc3ccc(-c4nc5ccccc5[nH]4)cc3)nc(N3CCOCC3)n2)cc1` showed a growth at 10 µM [1] of -83.4%, a growth at 0.01 µM [2] of 95% and a growth at 1 µM [3] of -63%. For the same molecule, the growth at 1 µM [4] was -45%, the growth at 10 µM [5] was -96% and the growth at 100 µM [6] was -16%. The growth at 10 µM [7] was -74.7%, the growth at 1 µM [8] was 95% and the growth at 10 µM [9] was -73.9%. It also gave a growth at 1 µM [10] of 25%, a growth at 0.01 µM [11] of 96% and a growth at 0.1 µM [12] of 100%. For the same molecule, the growth at 0.01 µM [13] was 97%, the growth at 100 µM [14] was -21% and the growth at 0.01 µM [15] was 100%. It also gave a growth at 1 µM [16] of 58%, a growth at 0.1 µM [17] of 99% and a GI50 ([18]; read-out: GI50) of 631 nM. The TGI ([18]; read-out: TGI) was 2190 nM, the GI50 ([18]; read-out: pGI50 (converted)) was 631 nM and the TGI ([18]; read-out: pTGI (converted)) was 2190 nM. The growth at 10 µM [19] was -72%, the GI50 ([20]; read-out: GI50) was 370 nM and the CC50 [20, 27] was 4750 nM. The TGI ([20]; read-out: TGI) was 1410 nM, the GI50 ([20]; read-out: pGI50 (converted)) was 372 nM and the CC50 [20, 28] was 4790 nM. The TGI ([20]; read-out: pTGI (converted)) was 1410 nM, the growth at 10 µM [21] was -76% and the GI50 ([22]; read-out: GI50) was 374 nM. For the same molecule, the CC50 [22, 27] was 3990 nM, the TGI ([22]; read-out: TGI) was 1370 nM and the GI50 ([22]; read-out: pGI50 (converted)) was 372 nM. The CC50 [22, 28] was 3980 nM, the TGI ([22]; read-out: pTGI (converted)) was 1380 nM and the GI50 [23] was 260 nM. It also gave a TGI [23] of 690 nM, a CC50 [23] of 2750 nM and a GI50 ([24]; read-out: GI50) of 376 nM. The TGI ([24]; read-out: TGI) was 1720 nM, the GI50 ([24]; read-out: pGI50 (converted)) was 380 nM and the TGI ([24]; read-out: pTGI (converted)) was 1740 nM. For the same molecule, the growth at 0.1 µM [25] was 94% and the growth at 10 µM [26] was -73.4%.
